Measured values taken from article PMC6606825 (Journal of Ginseng Research, 2018).

Experiment: Pharmacokinetics of CK and its metabolite 20
Assay type: in vivo, healthy Chinese volunteers
How it was run: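 Healthy adults given one oral tablet dose fasting (overnight, or 10 h in a crossover food-effect arm); 30 subjects from the 100/200/400 mg groups were pooled with 24 from 200 mg fasting periods. Plasma was stored at −70°C, extracted with MTBE plus internal standards and assayed by LC-MS/MS. Cmax was observed and AUClast calculated by linear trapezoid, each divided by dose. The metabolite/parent ratio was also calculated. Genotyping used Sequenom MassARRAY, and log-transformed values were compared by one-way ANOVA.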

[1] = ABCC4 rs1151471 CC, n = 2, mean (SD)
[2] = ABCC4 rs2274406 TT (first line), mean (SD)
[3] = ABCC4 rs2274406 TT (third line), mean (SD)
[4] = ABCG2 rs2054576 AA (first line), mean (SD)
[5] = ABCG2 rs2054576 AA (third line), mean (SD)

CC(C)=CCC[C@](C)(O[C@@H]1O[C@H](CO)[C@@H](O)[C@H](O)[C@H]1O)[C@H]1CC[C@]2(C)[C@@H]1[C@H](O)C[C@@H]1[C@@]3(C)CC[C@H](O)C(C)(C)[C@@H]3CC[C@]12C [Ginsenoside compound K, 20-O-beta-D-glucopyranosyl-20(S)-protopanaxadiol]
dose-normalized exposure among the groups (100, 200, 400 mg single-dose groups and food-effect trial, fasting): not significantly different | CK AUClast/D (ABCB1 rs1045642 AA, mean (SD)): 28.81 (11.93) | CK Cmax/D (ABCB1 rs1045642 AA, mean (SD)): 4.03 (1.47) | CK AUClast/D (ABCB1 rs1045642 AG, mean (SD)): 27.71 (15.58) | CK Cmax/D (ABCB1 rs1045642 AG, mean (SD)): 3.50 (1.91) | CK AUClast/D (ABCB1 rs1045642 GG, mean (SD)): 31.19 (22.91) | CK Cmax/D (ABCB1 rs1045642 GG, mean (SD)): 4.13 (2.82) | CK AUClast/D (ABCB1 rs1128503 AA, mean (SD)): 28.07 (15.30) | CK Cmax/D (ABCB1 rs1128503 AA, mean (SD)): 3.67 (1.80) | CK AUClast/D (ABCB1 rs1128503 AG, mean (SD)): 28.43 (20.03) | CK Cmax/D (ABCB1 rs1128503 AG, mean (SD)): 3.66 (2.34) | CK AUClast/D (ABCB1 rs1128503 GG, mean (SD)): 33.81 (17.43) | CK Cmax/D (ABCB1 rs1128503 GG, mean (SD)): 4.67 (3.44) | CK AUClast/D (ABCB1 rs2032582 AA, mean (SD)): 26.68 (12.71) | CK Cmax/D (ABCB1 rs2032582 AA, mean (SD)): 3.81 (2.02) | CK AUClast/D (ABCB1 rs2032582 CA, mean (SD)): 27.47 (15.11) | CK Cmax/D (ABCB1 rs2032582 CA, mean (SD)): 3.46 (1.72) | CK AUClast/D (ABCB1 rs2032582 CC, mean (SD)): 33.69 (25.60) | CK Cmax/D (ABCB1 rs2032582 CC, mean (SD)): 4.42 (3.14) | CK AUClast/D (ABCC2 rs717620 CC, mean (SD)): 31.60 (19.89) | CK Cmax/D (ABCC2 rs717620 CC, mean (SD)): 3.98 (2.30) | CK AUClast/D (ABCC2 rs717620 CT, mean (SD)): 25.18 (13.50) | CK Cmax/D (ABCC2 rs717620 CT, mean (SD)): 3.48 (2.01) | CK AUClast/D (ABCC2 rs2273697 GA, mean (SD)): 35.66 (26.59) | CK Cmax/D (ABCC2 rs2273697 GA, mean (SD)): 4.74 (3.23) | CK AUClast/D (ABCC2 rs2273697 GG, mean (SD)): 25.98 (12.06) | CK Cmax/D (ABCC2 rs2273697 GG, mean (SD)): 3.35 (1.44) | CK AUClast/D (ABCC2 rs2756109 GG, mean (SD)): 27.59 (12.16) | CK AUClast/D (ABCC2 rs3740066 CC, mean (SD)): 32.09 (20.46) | CK Cmax/D (ABCC2 rs3740066 CC, mean (SD)): 4.02 (2.37) | CK Cmax/D (ABCC2 rs3740066 CT, mean (SD)): 3.3 (1.87) | CK AUClast/D (ABCC2 rs3740066 TT, n = 1): 55.95 (—) | CK Cmax/D (ABCC2 rs3740066 TT, n = 1): 6.24 (—) | CK AUClast/D (ABCC3 rs4148416 CC, mean (SD)): 29.20 (18.77) | CK Cmax/D (ABCC3 rs4148416 CC, mean (SD)): 3.72 (2.07) | CK AUClast/D (ABCC3 rs4148416 CT, mean (SD)): 27.15 (14.29) | CK Cmax/D (ABCC3 rs4148416 CT, mean (SD)): 3.78 (2.53) | CK AUClast/D (ABCC3 rs4793665 CT, mean (SD)): 29.14 (12.55) | CK Cmax/D (ABCC3 rs4793665 CT, mean (SD)): 4.04 (2.17) | CK AUClast/D (ABCC3 rs4793665 TT, mean (SD)): 28.53 (18.94) | CK Cmax/D (ABCC3 rs4793665 TT, mean (SD)): 3.65 (2.19) | CK AUClast/D (ABCC3 rs12051822 GA, mean (SD)): 23.66 (11.90) | CK Cmax/D (ABCC3 rs12051822 GA, mean (SD)): 3.09 (1.13) | CK AUClast/D (ABCC3 rs12051822 GG, mean (SD)): 30.37 (18.95) | CK Cmax/D (ABCC3 rs12051822 GG, mean (SD)): 3.96 (2.39) | CK AUClast/D [1]: 13.68 (2.21) | CK Cmax/D [1]: 2.08 (0.39) | CK AUClast/D (ABCC4 rs1151471 TC, mean (SD)): 24.64 (13.71) | CK Cmax/D (ABCC4 rs1151471 TC, mean (SD)): 3.32 (2.06) | CK AUClast/D (ABCC4 rs1151471 TT, mean (SD)): 32.65 (19.80) | CK Cmax/D (ABCC4 rs1151471 TT, mean (SD)): 4.16 (2.32) | CK AUClast/D (ABCC4 rs1189437 GG, n = 1): 12.12 (−) | CK Cmax/D (ABCC4 rs1189437 GG, n = 1): 1.80 (−) | CK AUClast/D (ABCC4 rs1189437 GT, mean (SD)): 20.77 (9.40) | CK Cmax/D (ABCC4 rs1189437 GT, mean (SD)): 2.74 (1.29) | CK AUClast/D (ABCC4 rs1189437 TT, mean (SD)): 31.84 (19.14) | CK Cmax/D (ABCC4 rs1189437 TT, mean (SD)): 4.06 (2.19) | CK AUClast/D (ABCC4 rs1751034 TC, mean (SD)): 18.58 (7.25) | CK Cmax/D (ABCC4 rs1751034 TC, mean (SD)): 2.45 (0.95) | CK AUClast/D (ABCC4 rs1751034 TT, mean (SD)): 32.53 (18.96) | CK Cmax/D (ABCC4 rs1751034 TT, mean (SD)): 4.23 (2.32) | CK AUClast/D (ABCC4 rs2274406 CT, mean (SD)): 28.24 (19.96) | CK Cmax/D (ABCC4 rs2274406 CT, mean (SD)): 3.68 (2.42) | CK AUClast/D [2]: 33.40 (14.80) | CK Cmax/D [2]: 4.70 (2.25) | CK AUClast/D [3]: 26.57 (13.77) | CK Cmax/D [3]: 3.25 (1.32) | CK AUClast/D (ABCC4 rs2274407 CA, mean (SD)): 28.22 (13.76) | CK Cmax/D (ABCC4 rs2274407 CA, mean (SD)): 3.43 (1.35) | CK AUClast/D (ABCC4 rs2274407 CC, mean (SD)): 28.81 (18.82) | CK Cmax/D (ABCC4 rs2274407 CC, mean (SD)): 3.84 (2.38) | CK AUClast/D (ABCC4 rs4148546 AA, mean (SD)): 26.51 (15.61) | CK Cmax/D (ABCC4 rs4148546 AA, mean (SD)): 3.43 (1.93) | CK Cmax/D (ABCC4 rs4148546 GA, mean (SD)): 3.49 (1.91) | CK AUClast/D (ABCC4 rs4148546 GG, mean (SD)): 39.82 (26.88) | CK Cmax/D (ABCC4 rs4148546 GG, mean (SD)): 4.87 (2.88) | CK AUClast/D (ABCC4 rs11568658 CC, mean (SD)): 28.31 (19.56) | CK AUClast/D [4]: 25.61 (12.77) | CK Cmax/D [4]: 3.31 (1.53) | CK AUClast/D [5]: 25.70 (13.01) | CK Cmax/D [5]: 3.29 (1.35) | CK AUClast/D (ABCG2 rs2054576 GA, mean (SD)): 32.78 (22.38) | CK Cmax/D (ABCG2 rs2054576 GA, mean (SD)): 4.31 (2.78) | CK AUClast/D (ABCG2 rs2231142 GG, mean (SD)): 27.45 (13.31) | CK Cmax/D (ABCG2 rs2231142 GG, mean (SD)): 3.51 (1.56) | CK AUClast/D (ABCG2 rs2231142 GT, mean (SD)): 31.50 (23.56) | CK Cmax/D (ABCG2 rs2231142 GT, mean (SD)): 3.89 (2.60) | CK AUClast/D (ABCG2 rs2231142 TT, mean (SD)): 25.70 (13.01) | CK Cmax/D (ABCG2 rs2231142 TT, mean (SD)): 3.29 (1.35) | CK AUClast/D (ABCG2 rs2231148 AA, mean (SD)): 35.54 (21.89) | CK Cmax/D (ABCG2 rs2231148 AA, mean (SD)): 4.43 (2.92) | CK AUClast/D (ABCG2 rs2231148 AT, mean (SD)): 39.28 (26.36) | CK Cmax/D (ABCG2 rs2231148 AT, mean (SD)): 4.87 (3.24) | CK AUClast/D (ABCG2 rs2231148 TT, mean (SD)): 23.05 (8.91) | CK Cmax/D (ABCG2 rs2231148 TT, mean (SD)): 3.09 (1.18) | CK AUClast/D (ABCG2 rs2725248 AA, mean (SD)): 26.94 (18.76) | CK Cmax/D (ABCG2 rs2725248 AA, mean (SD)): 3.68 (2.42) | CK AUClast/D (ABCG2 rs2725248 CA, mean (SD)): 31.91 (15.94) | CK Cmax/D (ABCG2 rs2725248 CA, mean (SD)): 3.96 (1.89) | CK AUClast/D (ABCG2 rs2725248 CC, mean (SD)): 40.01 (16.71)
